Square brackets hold non-standard residues; d marks the D form. Peptide text beside a SMILES is read from it. * marks the point of attachment. Dolaproine = CO[C@@H]([C@@H]1CCCN1)[C@@H](C)C(=O)O; Dil = CC[C@H](C)[C@H](NC)[C@@H](CC(=O)O)OC; Doe = c1ccc(C[C@H](N*)c2nccs2)cc1; X1 = C[C@@H](N*)[C@@H](O)c1ccccc1; NMeV = CN[C@H](C(=O)O)C(C)C

In data set [1] the test system is TNBC cell lines and LSECs. The data set is described as follows: GR analysis, comparison across cell lines/type. It counts as cell-based.
Data set [2] relates to TNBC cancer cell lines and LSEC. Kind of data set: Cellular partitioning and in vitro therapeutic index across cell lines/type. Type of data set: in vitro ADME. Particulars: range over cancer cell lines.
The next data set deals with MDA-MB-468 cells. The data set is described as follows: CTG assay in presence and absence of P-gp inhibitor. Type of data set: cell-based. The essentials:
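MDA-MB-468 cells were seeded at their pre-optimized density and allowed to adhere for 24 h. They were then exposed continuously to 0–200nM test compound for 3 days, in parallel with and without 0.6 µM zosuquidar (P-gp inhibitor). Read-out was CellTiter-Glo 2.0 cellular ATP.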

The next data set deals with MDA-MB-468. The data set is described as follows: Live cell imaging of growth, fluorescent nuclear marker. Particulars: MDA-MB-468, highest doses. It counts as cell-based. The essentials:
(§1)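 Cells were transfected with a red fluorescent nuclear marker. Growth in the presence of test compound was followed longitudinally by live-cell imaging of nuclei, as a check independent of the CellTiter-Glo endpoint.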

In another data set the test system is HCC1937. The data set is described as above. Type of data set: cell-based. An outline of the steps:
as §1

For another data set, the system named is tubulin. Particulars: cell free system; cited from earlier work.
The subject of the next data set is P-gp. Particulars: read-out: P-gp inhibition Ki; cited from earlier work.

In the case of `CC[C@H](C)[C@@H]([C@@H](CC(=O)N1CCC[C@H]1[C@H](OC)[C@@H](C)C(=O)N[C@@H](Cc1ccccc1)c1nccs1)OC)N(C)C(=O)[C@@H](NC(=O)[C@@H](NC)C(C)C)C(C)C` [MMAD, Monomethyl auristatin D] (H-[NMeV]V[Dil][Dolaproine]-Doe), the “GR50, fold lower than MMAE” value in data set [1] (media GR50, across cell lines/type) is 6-31 x. The “in vitro therapeutic index (TI), ratio of intracellular GR50 in LSEC to that in the cancer cell lines” value in data set [2] is 12–244 x.
In the case of `CC[C@H](C)[C@@H]([C@@H](CC(=O)N1CCC[C@H]1[C@H](OC)[C@@H](C)C(=O)N[C@H](C)[C@@H](O)c1ccccc1)OC)N(C)C(=O)[C@@H](NC(=O)[C@@H](NC)C(C)C)C(C)C` [MMAE, Monomethyl auristatin E] (H-[NMeV]V[Dil][Dolaproine]-X1), in data set [1] (media GR50, LSECs versus cancer cell lines), the “GR50 in LSECs, fold higher than in cancer cell lines” value is reported as 3-21 x. Further, in the data set with MDA-MB-468 cells (MDA-MB-468, with and without 0.6 µM Zosuquidar), the “dose response in presence and absence of P-gp efflux pump inhibitor” value was “nearly identical dose response”. In addition, the “cell growth in live cell imaging” value with MDA-MB-468 was “completely inhibited”; in the data set with HCC1937, “only marginal inhibition”. Also, the “in vitro therapeutic index (TI), ratio of intracellular GR50 in LSEC to that in the cancer cell lines” value in data set [2] is on record as 3-60 x.
Consider `CC[C@H](C)[C@@H]([C@@H](CC(=O)N1CCC[C@H]1[C@H](OC)[C@@H](C)C(=O)N[C@@H](Cc1ccccc1)C(=O)O)OC)N(C)C(=O)[C@@H](NC(=O)[C@@H](NC)C(C)C)C(C)C` [MMAF, monomethyl auristatin F] (H-[NMeV]V[Dil][Dolaproine]F-OH), for which the “tubulin binding affinity, fold better than MMAE” value in the data set with tubulin was ~ 5 x.
On to `O[C@@H](COc1cccc2ncccc12)CN1CCN([C@@H]2c3ccccc3[C@@H]3[C@H](c4ccccc42)C3(F)F)CC1` [Zosuquidar], for which the “effect of P-gp inhibitor by itself on cell growth” value in the data set on MDA-MB-468 cells (auristatin free MDA-MB-468 cells, 0.6 µM) was “did not have undesired effect on cell growth”. Also, the inhibition constant Ki – broadly, the dissociation constant of the complex between target and ligand, obtained from inhibition or displacement – with P-gp is 60 nM.

(Values after article PMC11814085 (Scientific Reports, 2025).)
